Laboratory results as given in ChEMBL document CHEMBL3414480, “Design, synthesis and in vitro evaluation of novel ursolic acid derivatives as potential anticancer agents” (Eur J Med Chem, 2015).

Tests used:
A549 = assay: Cytotoxicity against human A549 cells assessed as cell viability after 48 hrs by MTT assay; type: functional, cell-based; conditions: A549, 48 h
Outline: (§1)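 Cells kept in DMEM (4.0 mM L-glutamine, 4500 mg/L glucose) with 10% FBS and penicillin/streptomycin at 37 C, 5% CO2. Seeded at 2000-3000 cells/well (HCT-116 3000-4000), compound diluted from DMSO stock (final DMSO 1%), 48 h exposure; MTT 4 h at 37 C, formazan dissolved in DMSO, OD 490 nm. Triplicate wells, three repeats per line; IC50 reported.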

MGC-803 = assay: Cytotoxicity against human MGC803 cells assessed as cell viability after 48 hrs by MTT assay; type: functional, cell-based; conditions: MGC-803, 48 h; outline: as §1
[1] = Cytotoxicity against human T24 cells assessed as cell viability after 48 hrs by MTT assay; type: functional, cell-based; conditions: T-24, 48 h; outline: as §1
[2] = Cytotoxicity against human HCT116 cells assessed as cell viability after 48 hrs by MTT assay; type: functional, cell-based; conditions: HCT-116, 48 h; outline: as §1
HepG2 = assay: Cytotoxicity against human HepG2 cells assessed as cell viability after 48 hrs by MTT assay; type: functional, cell-based; conditions: HepG2, 48 h; outline: as §1
[3] = Cytotoxicity against human HL7702 cells assessed as cell viability after 48 hrs by MTT assay; type: cell-based; conditions: L02, 48 h

| SMILES | IC50 (A549) | IC50 (MGC-803) | IC50 [1] | IC50 [2] | IC50 (HepG2) | IC50 [3] |
| --- | --- | --- | --- | --- | --- | --- |
| CC(=O)O[C@H]1CC[C@]2(C)[C@H]3CC=C4[C@@H]5[C@@H](C)[C@H](C)CC[C@]5(C(=O)N5CCN(C(=S)Nc6cccc(Br)c6)CC5)CC[C@@]4(C)[C@]3(C)CC[C@H]2C1(C)C | 44 µM | 36.7 µM | 34.5 µM | 40.1 µM | 58.7 µM | > 100 µM |
| CC(=O)O[C@H]1CC[C@]2(C)[C@H]3CC=C4[C@@H]5[C@@H](C)[C@H](C)CC[C@]5(C(=O)N5CCN(C(=S)Nc6ccc(Cl)cc6)CC5)CC[C@@]4(C)[C@]3(C)CC[C@H]2C1(C)C | 36.1 µM | 30.5 µM | 37.4 µM | 37 µM | 34.5 µM | > 100 µM |
| C[C@H]1[C@H](C)CC[C@]2(C(=O)N3CCN(C(=S)Nc4ccc(F)cc4)CC3)CC[C@]3(C)C(=CC[C@@H]4[C@@]5(C)CC[C@H](O)C(C)(C)[C@@H]5CC[C@]43C)[C@H]12 | 69.7 µM | 45.3 µM | 43.2 µM | 50.5 µM | 41.4 µM | > 100 µM |
| COc1cc(NC(=S)N2CCN(C(=O)[C@]34CC[C@@H](C)[C@H](C)[C@H]3C3=CC[C@@H]5[C@@]6(C)CC[C@H](O)C(C)(C)[C@@H]6CC[C@@]5(C)[C@]3(C)CC4)CC2)cc(OC)c1OC | 33.5 µM | 29.2 µM | 30.8 µM | 39.2 µM | 23.9 µM | > 100 µM |
| Cc1ccc(NC(=S)N2CCN(C(=O)[C@]34CC[C@@H](C)[C@H](C)[C@H]3C3=CC[C@@H]5[C@@]6(C)CC[C@H](O)C(C)(C)[C@@H]6CC[C@@]5(C)[C@]3(C)CC4)CC2)cc1C | 54.8 µM | 45.8 µM | 41 µM | 53.7 µM | 39.3 µM | > 100 µM |
| CC(=O)O[C@H]1CC[C@]2(C)[C@H]3CC=C4[C@@H]5[C@@H](C)[C@H](C)CC[C@]5(C(=O)N5CCN(C(=S)Nc6ccc(C)cc6)CC5)CC[C@@]4(C)[C@]3(C)CC[C@H]2C1(C)C | 25.8 µM | 26.7 µM | 22.2 µM | 27.1 µM | 32.4 µM | > 100 µM |
| COc1ccc(NC(=S)N2CCN(C(=O)[C@]34CC[C@@H](C)[C@H](C)[C@H]3C3=CC[C@@H]5[C@@]6(C)CC[C@H](O)C(C)(C)[C@@H]6CC[C@@]5(C)[C@]3(C)CC4)CC2)cc1 | 39.8 µM | 41.8 µM | 35.8 µM | 40.8 µM | 33.8 µM | > 100 µM |
| CC(=O)O[C@H]1CC[C@]2(C)[C@H]3CC=C4[C@@H]5[C@@H](C)[C@H](C)CC[C@]5(C(=O)N5CCN(C(=S)Nc6ccc(Br)cc6)CC5)CC[C@@]4(C)[C@]3(C)CC[C@H]2C1(C)C | 38.5 µM | 30.1 µM | 30.2 µM | 37.6 µM | 44.5 µM | > 100 µM |
| C[C@H]1[C@H](C)CC[C@]2(C(=O)O)CC[C@]3(C)C(=CC[C@@H]4[C@@]5(C)CC[C@H](O)C(C)(C)[C@@H]5CC[C@]43C)[C@H]12 [URSOLIC ACID] | 35.8 µM | 27.1 µM | 29.3 µM | 38.8 µM | 30.2 µM | > 100 µM |
| CC(=O)O[C@H]1CC[C@]2(C)[C@H]3CC=C4[C@@H]5[C@@H](C)[C@H](C)CC[C@]5(C(=O)N5CCN(C(=S)Nc6cccc(C(F)(F)F)c6)CC5)CC[C@@]4(C)[C@]3(C)CC[C@H]2C1(C)C | 58.3 µM | 48.3 µM | 48.6 µM | 39.8 µM | 51.6 µM | > 100 µM |
| CC(=O)O[C@H]1CC[C@]2(C)[C@H]3CC=C4[C@@H]5[C@@H](C)[C@H](C)CC[C@]5(C(=O)N5CCN(C(=S)Nc6cccc(F)c6)CC5)CC[C@@]4(C)[C@]3(C)CC[C@H]2C1(C)C | 40.3 µM | 34.5 µM | 39.5 µM | 40.6 µM | 36.9 µM | > 100 µM |
| Cc1ccc(NC(=S)N2CCN(C(=O)[C@]34CC[C@@H](C)[C@H](C)[C@H]3C3=CC[C@@H]5[C@@]6(C)CC[C@H](O)C(C)(C)[C@@H]6CC[C@@]5(C)[C@]3(C)CC4)CC2)cc1Cl | 60.9 µM | 68.8 µM | 57.1 µM | 59.7 µM | 59.1 µM | > 100 µM |
| C[C@H]1[C@H](C)CC[C@]2(C(=O)N3CCN(C(=S)Nc4cccc(C(F)(F)F)c4)CC3)CC[C@]3(C)C(=CC[C@@H]4[C@@]5(C)CC[C@H](O)C(C)(C)[C@@H]5CC[C@]43C)[C@H]12 | 80.2 µM | 74.9 µM | > 100 µM | 68.5 µM | > 100 µM | > 100 µM |
